Assays:
[1] = biological target: T1, C-X-C chemokine receptor type 3 (Homo sapiens, UniProt P49682); test: Displacement of [125I]-CXCL10 from human recombinant CXCR3 transfected in Flp-In-CHO cell membranes after 60 mins by gamma counting method
T1 sequence (P49682 whole entry): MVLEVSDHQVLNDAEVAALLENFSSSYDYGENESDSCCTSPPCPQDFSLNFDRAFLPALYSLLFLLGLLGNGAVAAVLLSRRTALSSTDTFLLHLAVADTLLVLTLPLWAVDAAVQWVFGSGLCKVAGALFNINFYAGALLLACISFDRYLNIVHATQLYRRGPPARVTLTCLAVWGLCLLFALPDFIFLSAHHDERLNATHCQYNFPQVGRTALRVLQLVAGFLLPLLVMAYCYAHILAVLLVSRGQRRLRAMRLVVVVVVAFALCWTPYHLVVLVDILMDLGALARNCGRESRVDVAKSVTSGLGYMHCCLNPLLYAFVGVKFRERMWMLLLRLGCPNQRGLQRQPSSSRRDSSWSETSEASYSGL

[2] = Metabolic stability in human liver microsomes assessed as parent compound remaining in presence of NADPH by LC-MS/MS method; assay type: ADME
Outline: (§1)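 Compound incubated with liver microsomes (human or mouse) plus NADPH at 37 °C. Loss of parent was followed by LC-MS-MS and reported as percent. Stability bands: low <40%, medium 40–60%, high >60%.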

[3] = Metabolic stability in mouse liver microsomes assessed as parent compound remaining in presence of NADPH by LC-MS/MS method; assay type: ADME; outline: as §1
[4] = Apparent permeability across human Caco2 cells after 2 hrs by LC-MS method; assay type: ADME, cell-based; conditions: Caco-2
Outline: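 Caco-2 monolayers checked for integrity, then dosed alongside high- and low-permeability controls. Apical and basal samples taken at 2 h. Four transport conditions: A-B at pH 6.5/7.4 (0% or 0.5% BSA apical, 5% BSA basal), and A-B and B-A at pH 7.4/7.4 (0.5% BSA both sides). Compound quantified by LC/MS. Rapid transport defined as Papp >20 nm/s.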

[5] = Absolute oral bioavailability in Balb/c mouse at 10 mg/kg; assay type: ADME, organism-based; conditions: in vivo
Outline: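 Male Balb/c mice dosed once orally at 10 mg/kg and once intravenously at 3 mg/kg. Either 4 animals per route were profiled individually, or sparse sampling used 24 mice with 3 per time point for mean profiles. Absolute oral bioavailability was derived from the two routes.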

[6] = biological target: T2, Muscarinic acetylcholine receptor M2 (Homo sapiens) (UniProt P08172); test: Displacement of [3H]AF-DX384 from recombinant human muscarinic M2 receptor expressed in CHO cells at 10 uM after 60 mins by scintillation counting method relative to control; assay type: cell-based
T2 sequence (whole entry): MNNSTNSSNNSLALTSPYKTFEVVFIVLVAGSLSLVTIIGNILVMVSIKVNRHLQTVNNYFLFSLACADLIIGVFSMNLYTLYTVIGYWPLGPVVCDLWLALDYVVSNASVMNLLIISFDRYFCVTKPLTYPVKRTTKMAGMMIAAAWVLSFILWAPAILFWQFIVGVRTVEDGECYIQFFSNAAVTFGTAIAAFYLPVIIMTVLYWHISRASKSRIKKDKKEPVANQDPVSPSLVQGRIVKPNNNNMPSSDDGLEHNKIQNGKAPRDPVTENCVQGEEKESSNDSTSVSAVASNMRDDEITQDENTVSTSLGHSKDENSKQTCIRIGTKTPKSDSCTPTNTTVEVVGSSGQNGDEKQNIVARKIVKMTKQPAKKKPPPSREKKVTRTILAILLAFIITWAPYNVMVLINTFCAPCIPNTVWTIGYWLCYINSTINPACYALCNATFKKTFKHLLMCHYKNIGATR

Row | SMILES | IC50 [1] [nM] | Stability [2] [%] | Stability [3] [%] | Papp at 2 h [4] [×10⁻⁶ cm/s] | bioavailability [5] [%] | inhibition [6] [%]
1 | COc1cc(CN(CC(C)C)C(C)c2ccc3c(c2)CCO3)ccc1OCCN1C(=O)CCC1=O (configuration not stated) | 55 | 2 | 9 | – | – | –
2 | COc1cc(CN(Cc2ccc(F)cc2)C(C)c2ccc3c(c2)CCO3)ccc1OCCN1C(=O)CCC1=O (configuration not stated) | 97 | 24 | 19 | – | – | –
3 | COc1cc(CN(C[C@H]2CC[C@H](C(=O)O)CC2)C(C)c2ccc3c(c2)CCO3)ccc1OCCN1C(=O)CCC1=O (some centres not stated) | – | 98 | 92 | 0.98 | 17.3 | 54
4 | CCC(c1ccc2c(c1)CCO2)N(Cc1ccc(OCCN2C(=O)CCC2=O)c(OC)c1)CC(C)C (configuration not stated) | 38 | 19 | 19 | – | – | –
5 | COc1cc(CN(C)C(CC(C)C)c2ccc3c(c2)CCO3)ccc1OCCN1C(=O)CCC1=O (configuration not stated) | 330 | – | – | – | – | –
6 | COc1cc(CN(CC2CCCCC2)C(C)c2ccc3c(c2)CCO3)ccc1OCCN1C(=O)CCC1=O (configuration not stated) | 52 | 35 | 27 | – | – | –
7 | CC(c1ccc2c(c1)CCO2)N(Cc1ccc(OCCN2C(=O)CCC2=O)c(Cl)c1)C[C@H]1CC[C@H](C(=O)O)CC1 (some centres not stated) | – | 56 | 92 | 3.95 | – | 98
8 | COc1cc(CN(CC(C)=O)C(C)c2ccc3c(c2)CCO3)ccc1OCCN1C(=O)CCC1=O (configuration not stated) | 202 | 2 | 0 | – | – | –
9 | COc1cc(CN(CCN)C(C)c2ccc3c(c2)CCO3)ccc1OCCN1C(=O)CCC1=O (configuration not stated) | 2200 | 48 | 13 | – | – | –
10 | COc1cc(CN(Cc2ccc3c(c2)CCO3)CC(C)C)ccc1OCCN1C(=O)CCC1=O | 70 | 7 | 11 | – | – | –
11 | COc1cc(CN(CCCC(=O)O)C(C)c2ccc3c(c2)CCO3)ccc1OCCN1C(=O)CCC1=O (configuration not stated) | 210 | 100 | 95 | – | 2 | –
12 | COc1cc(CNC(CC(C)C)c2ccc3c(c2)CCO3)ccc1OCCN1C(=O)CCC1=O (configuration not stated) | 1800 | – | – | – | – | –
13 | COc1cc(CN(C)[C@@H](C)c2ccc3c(c2)CCO3)ccc1OCCN1C(=O)CCC1=O | 154 | – | – | – | – | –
14 | COc1cc(CN(Cc2ccc(C(=O)O)cc2)C(C)c2ccc3c(c2)CCO3)ccc1OCCN1C(=O)CCC1=O (configuration not stated) | 120 | 61 | 63 | – | 9 | –
15 | COc1cc(CNC(C)c2ccc3c(c2)CCO3)ccc1OCCN1C(=O)CCC1=O (configuration not stated) | 607 | 61 | 62 | – | – | –
16 | COc1cc(CNC(c2ccc3c(c2)CCO3)C2CCCC2)ccc1OCCN1C(=O)CCC1=O (configuration not stated) | 3260 | – | – | – | – | –
17 | COc1cc(CN(C)C(C)c2ccc3c(c2)CCO3)ccc1OCCN1C(=O)CNC1=O (configuration not stated) | 240 | 60 | 55 | – | – | –
18 | COc1cc(CN(C[C@H]2CC[C@H](C(=O)O)CC2)[C@H]2CCc3cc(Cl)ccc32)ccc1CCCN1C(=O)CCC1=O | 1000 | 36 | 24 | 16.5 | – | –
19 | COc1cc(CNC(C)(C)c2ccc3c(c2)CCO3)ccc1OCCN1C(=O)CCC1=O | 780 | – | – | – | – | –
20 | COc1cc(CN(Cc2cccnc2)C(C)c2ccc3c(c2)CCO3)ccc1OCCN1C(=O)CCC1=O (configuration not stated) | 190 | 19 | 29 | – | – | –
21 | CCCC(NCc1ccc(OCCN2C(=O)CCC2=O)c(OC)c1)c1ccc2c(c1)CCO2 (configuration not stated) | 1200 | – | – | – | – | –
22 | COc1cc(CN(C)[C@H](C)c2ccc3c(c2)CCO3)ccc1OCCN1C(=O)CCC1=O | 790 | – | – | – | – | –
23 | COc1cc(CN(CC23CCC(C(=O)O)(CC2)CC3)C(C)c2ccc3c(c2)CCO3)ccc1OCCN1C(=O)CCC1=O (configuration not stated) | 225 | 71 | 79 | 6.56 | – | –

Source: ChEMBL document CHEMBL3864163, “I. Discovery of a novel series of CXCR3 antagonists. Multiparametric optimization of N,N-disubstituted benzylamines” (Bioorg Med Chem Lett, 2016)
